# Data as given in ChEMBL document CHEMBL4028876, “Discovery of a Novel Piperidine-Based Inhibitor of Cholesteryl Ester Transfer Protein (CETP) That Retains Activity in Hypertriglyceridemic Plasma” (J Med Chem, 2017).
# The source made the active and inactive calls. The calls are words filed in the database; no cut-off is given here.
# Key:
# [1] = Selectivity for inhibition of CYP2C9 (unknown origin) to IC50 for inhibition of CETP in human plasma
# [2] = Oral bioavailability in Sprague-Dawley rat at 3 mg/kg by LC-ESI-MS/MS analysis; format: ADME, organism-based; settings: in vivo
# How it was run: (§1)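 Conscious 7-week-old male Sprague-Dawley rats on standard diet with free water. Dosing is 1 mg/kg iv bolus in N-methylpyrrolidin-2-one/PEG 200, or 3 mg/kg oral suspension in 0.5% aqueous methylcellulose. Blood is sampled at various time points after administration.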
# [3] = system: Syrian golden hamster; assay: Inhibition of CETP in Syrian hamster blood at 0.3 to 10 mg/kg, po dosed once daily for 2 weeks and measured 24 hrs post last dose; format: functional, organism-based; settings: Mesocricetus auratus
# [4] = system: Hamster; assay: Increase in HDL cholesterol levels in hamster plasma by HPLC size exclusion chromatography method relative to control; format: functional; settings: Cricetinae
# How it was run: (§2)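 Chow-fed hamsters gavaged once daily in the morning for 2 weeks (0.3, 1, 3, 10 mg/kg; vehicle 10 mL/kg). Blood is drawn from the abdominal vein under isoflurane 24 h post last dose, after a 16 h fast. Lipoprotein cholesterol is measured by Superose 6 HPLC with online enzymatic detection at 580 nm, standardized to control plasma. Mean ± SEM, n=6, Dunnett test.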
# [5] = system: Serum; assay: Drug uptake in triglyceride rich lipoprotein fraction of human serum from human donors with normal triglyceride levels (<150 mg/dL) by LC-MS/MS method; format: ADME, cell-free
# How it was run: (§3)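 Pooled unfasted human serum (mean TG 122, 347 or 958 mg/dL) spiked with inhibitor to 500 ng/mL, 37 °C, 1 h. NaBr density-gradient ultracentrifugation, 18.5 h at 15 °C. Acetonitrile precipitation, glyburide internal standard, LC-MS/MS in duplicate. Result given as % of total across pools.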
# [6] = system: NCI-H295R; assay: Toxicty in human NCI-H295R cells assessed as increase in aldosterone levels at 0.1 to 10000 nM after 24 hrs by scintillation proximity assay; format: toxicity, cell-based; settings: 10 µM
# [7] = system: Serum; assay: Drug uptake in LDL fraction of human serum from human donors with triglyceride levels ( 300-500 and >750 mg/dL) by LC-MS/MS method; format: ADME, cell-free; how it was run: as §3
# [8] = Half life in Sprague-Dawley rat at 1 mg/kg, iv or 3 mg/kg, po by LC-ESI-MS/MS analysis; format: ADME, organism-based; settings: in vivo; how it was run: as §1
# [9] = system: Syrian golden hamster; assay: Reduction in LDL cholesterol level in Syrian hamster plasma at 0.3 and 10 mg/kg, po dosed once daily for 2 weeks and measured 24 hrs post last dose by HPLC size exclusion chromatography method; format: functional, organism-based; settings: Mesocricetus auratus; how it was run: as §2
# [10] = Selectivity for inhibition of CYP3A4 (unknown origin) to IC50 for inhibition of CETP in human plasma
# [11] = system: Hamster; assay: Ex vivo inhibition of CETP activity in hamster hypertriglyceridemia model treated with 100 mg/kg, iv Triton WR-1339 dosed 5 hrs post compound dose measured every 15 mins for 120 mins by fluorescence method; format: functional, organism-based; settings: Cricetinae
# How it was run: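 Chow-fed hamsters given a single gavage dose of compound or vehicle. Triton WR-1339 (100 mg/kg) or saline is given iv 5 h later, and plasma is taken 3 h after that. Plasma (final 80%) is mixed with fluorescent donor in 50 mM Tris-HCl pH 7.4, 150 mM NaCl, 2 mM EDTA. Ex/em 485/535 nm, read every 15 min for 120 min at 37 °C. Activity is the 30–90 min slope. Five animals per group.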
# [12] = system: Serum; assay: Drug uptake in HDL fraction of human serum from human donors with triglyceride levels ( 300-500 and >750 mg/dL) by LC-MS/MS method; format: ADME, cell-free; how it was run: as §3
# [13] = system: Plasma; assay: Protein binding in human plasma using [14C]-labeled compound after 3 hrs by scintillation counting based ultracentrifugation method; format: ADME, cell-free
# How it was run: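 Human plasma spiked with [14C]-labelled compound at 50−10000 ng/mL, then ultracentrifuged 3 h at 37 °C at 306000g. Supernatant radioactivity is counted by scintillation. Bound fraction = (total − supernatant)/total.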
# [14] = Selectivity for inhibition of CYP2D6 (unknown origin) to IC50 for inhibition of CETP in human plasma
# [15] = Clearance in Sprague-Dawley rat plasma at 1 mg/kg, iv or 3 mg/kg, po by LC-ESI-MS/MS analysis; format: ADME, organism-based; how it was run: as §1
# [16] = system: Serum; assay: Drug uptake in HDL fraction of human serum from human donors with normal triglyceride levels (<150 mg/dL) by LC-MS/MS method; format: ADME, cell-free; how it was run: as §3
# [17] = molecular target: Cytochrome P450 2C9 (Homo sapiens, UniProt P11712); assay: Inhibition of CYP2C9 (unknown origin); format: ADME
# Cytochrome P450 2C9, sequence (P11712 whole entry): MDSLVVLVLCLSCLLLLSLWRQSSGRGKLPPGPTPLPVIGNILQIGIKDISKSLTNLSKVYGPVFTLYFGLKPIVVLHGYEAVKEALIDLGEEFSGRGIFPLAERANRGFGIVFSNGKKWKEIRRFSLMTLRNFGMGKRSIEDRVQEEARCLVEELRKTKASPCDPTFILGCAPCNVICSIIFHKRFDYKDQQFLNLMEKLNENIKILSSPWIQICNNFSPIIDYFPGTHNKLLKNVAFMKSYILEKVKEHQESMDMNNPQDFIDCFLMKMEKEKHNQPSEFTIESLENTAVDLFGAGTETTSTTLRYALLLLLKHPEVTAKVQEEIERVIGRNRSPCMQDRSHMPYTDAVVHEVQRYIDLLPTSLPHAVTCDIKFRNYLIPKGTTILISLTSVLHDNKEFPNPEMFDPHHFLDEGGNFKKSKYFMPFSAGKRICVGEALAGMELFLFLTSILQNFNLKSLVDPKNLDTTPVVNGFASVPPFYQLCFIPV
# [18] = molecular target: T1, Cytochrome P450 3A4 (Homo sapiens, UniProt P08684); assay: Inhibition of CYP3A4 (unknown origin) in the presence of testosterone; format: ADME
# T1 sequence (P08684 whole entry): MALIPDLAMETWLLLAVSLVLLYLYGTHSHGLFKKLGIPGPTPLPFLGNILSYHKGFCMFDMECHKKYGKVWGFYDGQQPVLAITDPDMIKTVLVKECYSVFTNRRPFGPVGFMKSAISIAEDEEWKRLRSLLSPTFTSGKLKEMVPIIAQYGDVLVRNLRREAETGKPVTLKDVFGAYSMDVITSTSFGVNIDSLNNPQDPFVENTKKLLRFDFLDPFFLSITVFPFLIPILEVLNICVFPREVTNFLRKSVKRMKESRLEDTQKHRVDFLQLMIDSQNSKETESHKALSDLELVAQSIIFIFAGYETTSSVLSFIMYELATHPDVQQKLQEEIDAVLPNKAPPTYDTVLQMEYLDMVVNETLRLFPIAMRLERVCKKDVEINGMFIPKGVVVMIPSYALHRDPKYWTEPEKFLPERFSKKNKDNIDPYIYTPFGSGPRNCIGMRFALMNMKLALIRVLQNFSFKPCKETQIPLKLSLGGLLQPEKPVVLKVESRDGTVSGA
# [19] = 1-Octanol-phosphate buffered saline partition coefficient, log D of compound at […] by tandem mass spectrometry method; format: physicochemical
# [20] = system: Serum; assay: Drug uptake in lipoprotein deficient serum fraction of human serum from human donors with normal triglyceride levels (<150 mg/dL) by LC-MS/MS method; format: ADME, cell-free; how it was run: as §3
# [21] = molecular target: T1, Cytochrome P450 3A4; assay: Inhibition of CYP3A4 (unknown origin) in the presence of midozolam; format: ADME
# [22] = Volume of distribution in Sprague-Dawley rat at 1 mg/kg, iv or 3 mg/kg, po by LC-ESI-MS/MS analysis; format: ADME, organism-based; settings: in vivo; how it was run: as §1
# [23] = Drug uptake in Syrian hamster adipose tissue at 10 mg/kg, po dosed once daily for 14 days measured 24 hrs post last dose by LC-MS/MS method; format: ADME, organism-based, Mesocricetus auratus; settings: in vivo
# How it was run: (§4)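 Chow-fed hamsters dosed orally once daily for 14 days. Blood and ~100 mg adipose, adrenal and liver samples are taken 24 h after the final dose. Tissues are flash-frozen and stored at −80 °C. Total drug concentrations are measured by LC-MS/MS. Mean ± SEM, seven animals per group.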
# [24] = system: Serum; assay: Drug uptake in LDL fraction of human serum from human donors with normal triglyceride levels (<150 mg/dL) by LC-MS/MS method; format: ADME, cell-free; how it was run: as §3
# [25] = Drug uptake in Syrian hamster plasma at 10 mg/kg, po dosed once daily for 14 days measured 24 hrs post last dose by LC-MS/MS method; format: ADME, organism-based, Mesocricetus auratus; settings: in vivo; how it was run: as §4
# [26] = molecular target: Cytochrome P450 2D6 (Homo sapiens, UniProt P10635); assay: Inhibition of CYP2D6 (unknown origin); format: ADME
# Cytochrome P450 2D6, sequence (P10635 whole entry): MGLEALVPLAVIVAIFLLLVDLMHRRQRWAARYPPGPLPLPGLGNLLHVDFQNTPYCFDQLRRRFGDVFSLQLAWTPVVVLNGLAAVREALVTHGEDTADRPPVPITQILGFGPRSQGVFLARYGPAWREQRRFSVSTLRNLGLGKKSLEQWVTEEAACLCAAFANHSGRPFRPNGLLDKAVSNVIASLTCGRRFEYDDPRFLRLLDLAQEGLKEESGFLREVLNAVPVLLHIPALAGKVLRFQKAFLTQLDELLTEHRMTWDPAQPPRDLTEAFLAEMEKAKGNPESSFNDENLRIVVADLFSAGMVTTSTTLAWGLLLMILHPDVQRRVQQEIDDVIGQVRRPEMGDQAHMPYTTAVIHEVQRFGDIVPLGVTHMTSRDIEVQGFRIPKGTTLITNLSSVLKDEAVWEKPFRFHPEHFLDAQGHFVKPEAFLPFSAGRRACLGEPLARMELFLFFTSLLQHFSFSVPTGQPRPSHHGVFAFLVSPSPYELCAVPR
# [27] = Drug uptake in Syrian hamster adrenal tissue at 10 mg/kg, po dosed once daily for 14 days measured 24 hrs post last dose by LC-MS/MS method; format: ADME, organism-based, Mesocricetus auratus, Adrenal gland; settings: in vivo; how it was run: as §4
# [28] = system: Syrian golden hamster; assay: Increase in HDL cholesterol level in Syrian hamster plasma at 0.3 and 10 mg/kg, po dosed once daily for 2 weeks and measured 24 hrs post last dose by HPLC size exclusion chromatography method relative to control; format: functional, organism-based; settings: Mesocricetus auratus; how it was run: as §2
# [29] = molecular target: T2, Cholesteryl ester transfer protein (Homo sapiens) (UniProt P11597); assay: Inhibition of CETP activity in human serum at upto 1200 mg/dl serum triglyceride concentration by LC-MS/MS method; settings: in the assay text read “fluorescence method” for “LC-MS/MS method”
# T2 sequence (whole entry): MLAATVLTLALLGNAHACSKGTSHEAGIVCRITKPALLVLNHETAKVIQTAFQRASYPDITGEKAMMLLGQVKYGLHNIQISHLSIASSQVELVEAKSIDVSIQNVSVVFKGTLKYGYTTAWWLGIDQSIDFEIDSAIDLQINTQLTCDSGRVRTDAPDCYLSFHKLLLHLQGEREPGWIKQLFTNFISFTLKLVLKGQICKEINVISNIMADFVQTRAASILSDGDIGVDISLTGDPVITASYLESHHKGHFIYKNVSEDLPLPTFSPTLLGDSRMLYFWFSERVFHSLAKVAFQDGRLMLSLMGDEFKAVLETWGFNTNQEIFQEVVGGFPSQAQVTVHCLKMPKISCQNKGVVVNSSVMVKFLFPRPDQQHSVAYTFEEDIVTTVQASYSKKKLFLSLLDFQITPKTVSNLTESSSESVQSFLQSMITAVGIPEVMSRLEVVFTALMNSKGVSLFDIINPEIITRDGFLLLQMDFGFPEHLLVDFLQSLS
# How it was run: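 Three human serum pools of differing triglyceride level. IC50 values are the mean of two replicates per pool.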
# [30] = system: Syrian golden hamster; assay: Reduction in LDL cholesterol level in Syrian hamster plasma at 0.3 and 10 mg/kg, po dosed once daily for 2 weeks and measured 24 hrs post last dose by HPLC size exclusion chromatography method relative to control; format: functional, organism-based; settings: Mesocricetus auratus; how it was run: as §2
# [31] = AUC (infinity) in Sprague-Dawley rat at 1 mg/kg, iv or 3 mg/kg, po by LC-ESI-MS/MS analysis; format: ADME, organism-based; settings: in vivo; how it was run: as §1
# [32] = system: Serum; assay: Drug uptake in triglyceride rich lipoprotein fraction of human serum from human donors with triglyceride levels ( 300-500 and >750 mg/dL) by LC-MS/MS method; format: ADME, cell-free; how it was run: as §3
# [33] = system: Rattus norvegicus; assay: Toxicity in cannulated Sprague-Dawley rat assessed as increase in plasma aldosterone levels at 5 mg/kg, iv by radioimmunoassay; format: organism-based; settings: in vivo
# [34] = system: Rattus norvegicus; assay: Toxicity in cannulated Sprague-Dawley rat assessed as increase in mean arterial pressure at 5 mg/kg, iv by blood pressure transducer based method; format: organism-based; settings: in vivo
# [35] = system: Serum; assay: Drug uptake in lipoprotein deficient serum fraction of human serum from human donors with triglyceride levels ( 300-500 and >750 mg/dL) by LC-MS/MS method; format: ADME, cell-free; how it was run: as §3
smiles,measurement,setting,value
CC[C@@H]1C[C@H](N(Cc2cc(C(F)(F)F)cc(C(F)(F)F)c2)c2ncc(-c3cnn(C)c3)cn2)C[C@H](CC)N1C(=O)O[C@H]1CC[C@H](C(=O)O)CC1,Selectivity ratio,[1],>170
same,bioavailability,[2],43%
same,inhibition,[3],Active
same,Activity,[4],Dose-dependent effect
same,Drug uptake,[5],Active
same,Activity,[6],Non-Toxic
same,Drug uptake,[7],Active
same,half-life,[8],5.8 h
same,Activity,[9],Dose-dependent effect
same,Selectivity ratio,[10],>170
same,inhibition,[11],Active
same,Drug uptake,[12],Active
same,PPB,[13],99.4%
same,Selectivity ratio,[14],>170
same,clearance,[15],1.5 mL/min/kg
same,Drug uptake,[16],Active
same,IC50,[17],19 µM
same,IC50,[18],> 50 µM
same,logD,[19],5.2
same,Drug uptake,[20],Active
same,IC50,[21],10.6 µM
same,Vd,[22],0.57 L/kg
same,Drug uptake,[23],Not Active
same,Drug uptake,[24],Active
same,Drug uptake,[25],Active
same,IC50,[26],31 µM
same,Drug uptake,[27],Not Active
same,Activity,[28],Dose-dependent effect
same,inhibition,[29],Active
same,Activity,[30],Active
same,AUC(0-inf),[31],27.2 µM·h
same,Drug uptake,[32],Active
same,Activity,[33],Non-Toxic
same,Activity,[34],Non-Toxic
same,Drug uptake,[35],Active
